Screening results: PubChem BioAssay, several laboratories
LMPTP inh: blocks human LMPTP phosphatase; hit rate 0.22% among 360,000; inhibition, % at 20 µM; recombinant LMPTP-A, OMFP fluorogenic substrate, fluorescence intensity; AID 651560;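 active = compounds that cut the enzyme signal by at least half of the control window in the single-dose screen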;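 also: plate controls were DMSO wells with enzyme plus substrate for no effect and substrate without enzyme for full effect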
Target sequence (P24666 whole entry, looked up): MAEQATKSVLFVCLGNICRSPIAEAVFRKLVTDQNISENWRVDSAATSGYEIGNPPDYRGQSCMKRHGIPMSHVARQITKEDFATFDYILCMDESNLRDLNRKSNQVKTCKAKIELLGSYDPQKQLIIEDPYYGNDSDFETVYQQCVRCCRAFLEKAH
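Test system: LMPTP-A phosphatase enzyme. Amount: LMPTP-A at 0.625 nM final in the reaction. Reagent: OMFP substrate, 400 µM final. Times: 50 min at room temperature. Signal: endpoint fluorescence intensity from OMFP dephosphorylation. Read-out basis: % inhibition. Benchmarks: no-enzyme and uninhibited controls.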
NadD inh: blocks S. aureus nicotinate mononucleotide adenylyltransferase; inhibition, % at 20 µM; AID 602399; hit rate 0.78% among 360,000; purified NadD enzyme, colorimetric absorbance read-out; in the data active = inhibition above about 26%
STEP block: STEP (human) phosphatase inhibition; P54829; recombinant STEP, OMFP fluorogenic substrate, fluorescence; inhibition, % at 20 µM; hit rate 0.25% among 360,000;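 active = inhibition at 20 µM, scaled per plate between control wells, above about 37%, limit read from the data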;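 also: 0% = DMSO with enzyme and substrate and 100% = substrate only without enzyme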
Target sequence (P54829 whole entry, looked up): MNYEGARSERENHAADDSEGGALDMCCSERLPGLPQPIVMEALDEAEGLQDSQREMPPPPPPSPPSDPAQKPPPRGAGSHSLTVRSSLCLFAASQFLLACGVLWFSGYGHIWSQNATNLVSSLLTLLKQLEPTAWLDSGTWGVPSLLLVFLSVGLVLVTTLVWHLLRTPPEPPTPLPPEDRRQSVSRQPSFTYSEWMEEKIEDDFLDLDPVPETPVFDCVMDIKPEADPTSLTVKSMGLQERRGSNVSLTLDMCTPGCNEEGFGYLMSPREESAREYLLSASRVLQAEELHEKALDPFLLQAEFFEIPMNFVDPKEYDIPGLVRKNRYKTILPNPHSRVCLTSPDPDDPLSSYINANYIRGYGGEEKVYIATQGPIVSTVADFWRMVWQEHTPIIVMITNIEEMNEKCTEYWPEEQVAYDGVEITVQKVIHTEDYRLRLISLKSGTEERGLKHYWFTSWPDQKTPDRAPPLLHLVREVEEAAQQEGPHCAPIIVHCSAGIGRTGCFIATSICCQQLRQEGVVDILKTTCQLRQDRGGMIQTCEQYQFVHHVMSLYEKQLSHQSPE
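material = STEP tyrosine phosphatase | reagent = fluorogenic phosphatase substrate OMFP at 25 µM final | doses = single compound dose of 20 µM, 1% DMSO final | schedule = 20 min reaction, room temperature, in the dark | measured by = fluorescence, 480/540 nm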
rCAG binder: binds r(CAG) RNA repeats. hit rate 1.3% among 370,000. inhibition, % at 3 µM. AID 651821. r(CAG) RNA repeat, TO-PRO-1 dye displacement fluorescence;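 active = inhibition above the plate cutoff, the mean of all test compounds on that plate plus 3 SD, cut at about 35% in these data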;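 also: 0% = DMSO alone and 100% = 100 µM mitoxantrone as full dye displacement; higher means more dye released from RNA so lower well fluorescence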
Scp-1 inhibitor: blocks human Scp-1 phosphatase activity. AID 493091. hit rate 0.88% among 340,000. Recombinant Scp1, phosphopeptide, malachite green phosphate absorbance. inhibition, % at 20 µM;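 active = inhibition above about 50% at 20 µM, limit read from the data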;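 also: plate controls were DMSO wells with enzyme for no effect and wells lacking enzyme for full effect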
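assay system = SCP-1 phosphatase catalytic domain, residues 76-261 | buffer or medium = 50 mM Tris acetate pH 5.5, 0.005% Tween-20, 10 mM MgCl2 | incubation = enzyme reaction 45 min at room temperature, colour 5 min, stabilisation 30 min | signal = Phosphate-binding colour reagent, absorbance read at 630 nm | measure = % inhibition at 20 µM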
rCAG bind conf: r(CAG) RNA repeat binding, confirmation; shares compounds with rCAG binder; TO-PRO-1 dye displacement fluorescence; inhibition, % at 3 µM; hit rate 70% among 4,300; AID 652065;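 active = inhibition above a per-plate cutoff, the mean inhibition of sample wells plus 3 SD, cut at about 35% in these data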;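 also: loss of TO-PRO-1 fluorescence as compound displaces dye from 1x1 AA loop RNA; 0% = DMSO only wells and 100% = 100 µM mitoxantrone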
dCAG dye counter: DNA CAG dye complex inhibition counter-screen; shares compounds with rCAG binder; d(CAG) DNA oligo TO-PRO-1 dye displacement, fluorescence; inhibition, % at 3 µM; hit rate 94% among 4,300;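 active = inhibition above its plate's cutoff, the mean test-well inhibition plus 3 SD, cut at about 4.8% in these data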;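 also: 0% = DNA dye mix with DMSO and 100% = 100 µM mitoxantrone; hits displace the dye from DNA and so lower well fluorescence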
DNA CAG DR: DNA CAG dye complex inhibition, dose response counter-screen | shares compounds with rCAG binder | DNA CAG/GTC duplex TO-PRO-1 dye displacement fluorescence | IC50, µM | hit rate 20% among 250 | AID 686960; in the data active = IC50 below about 10 µM
An asterisk follows results filed as active; i = inactive; . = no result shown. A selection: hits, their analogues and other compounds. The true share with any hit is near 2.6%.

SMILES	LMPTP inh	NadD inh	STEP block	rCAG binder	Scp-1 inhibitor	rCAG bind conf	dCAG dye counter	others
Clc1ccc(-n2c(SCc3cccc4ccccc34)nnc2-c2ccccn2)cc1	.	.	.	8	.	.	.
CCCCCCCCN1[C@@H](CC(=O)O)c2cc(C(F)(F)F)ccc2S1(=O)=O	-1	-7	-3	40*	-6	26	4
O=S1(=O)c2c(cccc2N2CC[C@H](O)C2)OCCCN1C1CC1	.	.	.	5	.	.	.
Clc1ccc([C@H]2OC[C@@]3(CNCC4CC4)CS[C@H](c4ccc(Cl)cc4)N23)cc1	.	.	.	2	.	.	.
Cc1ccc(NS(=O)(=O)c2ccc(C)c(C(=O)Nc3ccc(S(=O)(=O)Nc4onc(C)c4C)cc3)c2)cc1	-1	11	-4	64*	-5	70*	35*
CCc1cc(=O)[nH]c(-n2[nH]c(-c3ccccc3)cc2=O)n1	-1	0	0	17	-10	.	.
Cc1ccc(CNC(=O)c2ccccc2NS(=O)(=O)c2ccc(Cl)nc2)cc1	2	-6	-1	43*	-17	20	4
Fc1ccc2nc(-c3ccc(CN4CCC5(CC4)CNc4ccccc45)cc3)c(-c3ccccc3)nc2c1	.	.	.	11	.	.	.
CC(C)(C)c1ccc2c(c1)OC(C(=O)N/N=C\c1ccc(-c3cccc(C(=O)O)c3)o1)CO2 (centres undefined)	2	28	4	41*	49	77*	43*
COc1ccc2[nH]c3c4c(ccc3c2c1)C(=O)C=CC4=O	6	7	7	44*	18	19	15*
O=C(/C=C/c1cccc(F)c1)Nc1ccc(S(=O)(=O)Nc2ncccn2)cc1	1	-1	-2	11	9	.	.
CCOc1ccc2nc(NS(=O)(=O)Cc3ccccc3)sc2c1	0	4	0	44*	-7	29	10*
COc1cc(/C=N/NC(=O)COc2c(C)cc([N+](=O)[O-])cc2C)ccc1OC(=O)c1ccccc1	4	27	1	12	-8	.	.
CCn1cc(CCC(=O)Nc2ccc(Oc3cccnc3)cc2)c2ccccc21	.	.	.	4	.	.	.
Cc1c(NC(=O)C2CCCN(S(=O)(=O)c3ccc(F)cc3)C2)c(=O)n(-c2ccccc2)n1C (centres undefined)	.	.	.	2	.	.	.
COc1cc(/C=C2\C(=N)N3N=C(S(C)(=O)=O)SC3=NC2=O)cc(OC)c1OCCOc1ccccc1C	2	26*	1	55*	10	92*	81*
COc1ccccc1N(Cc1ccccc1)S(=O)(=O)c1cc(C(=O)O)ccc1Cl	-1	0	-2	65*	21	47*	13*
COc1cccc(CNC(=O)c2c[nH]n3c(=O)c(Cl)c(C)nc23)c1	-3	12	0	61*	-4	35*	8.0*
Cn1cccc1C=NNC(=O)c1cc(-c2ccc(Cl)cc2)n[nH]1	.	.	.	10	.	.	.
CCCCNC(=O)NCC1CCN(Cc2ccc(OC)cc2)CC1	.	.	.	1	.	.	.
COc1ccc(NS(=O)(=O)c2cccc(C(=O)NN=Cc3cc(Br)c(O)c(Br)c3)c2)cc1	7	14	3	39*	-15	43*	17*
O=C(CSc1ccc([N+](=O)[O-])cc1)Nc1cccc(S(=O)(=O)Nc2ccccc2F)c1	5	16	2	50*	-13	37*	13*
CCC1=NN2C(=N)/C(=C\c3cccn3-c3ccc(OC)cc3)C(=O)N=C2S1	2	17	3	27	-2	.	.
O=C(N/N=C/c1ccccc1[N+](=O)[O-])c1ccc2c(c1)OCCO2	0	-6	2	0	-9	.	.
CCOC(=O)c1c(NC(=O)/C=C/C(=O)O)sc(C)c1-c1ccc(C(C)(C)C)cc1	0	12	7	80*	0	73*	34*	DNA CAG DR=7.6*
SMILES	LMPTP inh	NadD inh	STEP block	rCAG binder	Scp-1 inhibitor	rCAG bind conf	dCAG dye counter	others
S=c1[nH]nc(-c2cc(-c3ccccc3)n[nH]2)n1/N=C/c1cccc(Cl)c1	10	24	9	35*	4	70*	32*	DNA CAG DR=i
Cc1ccc(-n2nc3ccc(NC(=O)/C=C/c4ccco4)cc3n2)cc1	8	16	7	38*	38	19	11*
COc1ccc(OC)c(CN2C(=O)c3ccnn3CC2(C)c2nnnn2C2CCCC2)c1 (centres undefined)	.	.	.	8	.	.	.
Cc1ccc(-c2cc(-c3nnc(SCC(=O)NC4CCCCC4)n3N)[nH]n2)cc1	.	.	.	2	.	.	.
COc1ccc(Cn2cc(CN3[C@@H](C)COc4cc(Br)ccc4S3(=O)=O)nn2)cc1	.	.	.	2	.	.	.
COCCCNC(=O)Cn1nc(Cc2ccncc2)c2ccccc2c1=O	.	.	.	3	.	.	.
O=C(O)c1cccc(NC(=O)c2cc(NC(=O)c3ccccc3)cc(NC(=O)c3ccccc3)c2)c1	-1	5	-1	66*	8	60*	24*
COc1ccccc1NCCC(=O)O	-1	-3	5	0	-2	.	.
Cc1cc(N2CCN(C(=O)OC(C)(C)C)C[C@H]2C)ccc1N1CCN(Cc2ccccc2)[C@@H](C)C1	.	.	.	2	.	.	.
O=C(Nc1sc2c(c1C(=O)O)CCC2)c1ccccc1Cl	-3	-6	-2	12	-2	.	.
Cc1cc(Oc2ccc(Cl)cc2)nc(-c2ccccn2)n1	0	4	4	88*	-4	0	-1
O=C(COC(=O)CN1C(=O)NC2(CCCCC2)C1=O)Nc1cc(F)ccc1F	-1	6	0	-1	-2	.	.
CCOc1ccc2nc(SCc3ccc(CC(=O)O)cc3)c(C#N)cc2c1	1	7	3	60*	-6	55*	20*
Fc1cccc(Cc2c(-c3ccc(Cl)cc3)nc3ccc(Br)cn23)c1	7	8	0	49*	.	14	4.6*
COc1ccc(S[C@]2(C(=O)N3CCN(C(C)=O)CC3)CC(=O)N(C(=O)C3CC3)[C@@H]2c2ccc(OC)cc2)cc1	.	.	.	5	.	.	.
O=C(O)c1ccc(NC(=S)NC(=O)C(c2ccccc2)c2ccccc2)cc1	1	-5	-1	31	-16	.	.
COC(=O)[C@@H]1N=C(c2ccc(OC)cc2)O[C@]12C(=O)N(Cc1cn(Cc3ccccc3)nn1)c1cccc(Cl)c12	.	.	.	11	.	.	.
Cc1noc(NS(=O)(=O)c2ccc(NC(=O)c3cccc(S(=O)(=O)N(C)c4ccccc4)c3)cc2)c1C	0	7	-1	73*	-14	81*	37*
Cc1ccc(S(=O)(=O)N2CCCC(C(=O)NCCN3CCC(Cc4ccccc4)CC3)C2)cc1 (centres undefined)	.	.	.	2	.	.	.
Cc1[nH]c(=O)nc(SCc2ccc(Cl)c(Cl)c2)c1C#N	5	3	3	38*	-3	30	7.2*
O=C(NCCN1CCC(Cc2ccccc2)CC1)C1CCCN(S(=O)(=O)c2cccs2)C1 (centres undefined)	.	.	.	1	.	.	.
